In ChEMBL document CHEMBL1649165, “Activity profile in vitro of micafungin against Spanish clinical isolates of common and emerging species of yeasts and molds” (2009):
Values after ≈ are worked out from the molar mass of the structure shown.

Columns and labels:
Format in all cases: functional
Trichosporon domesticum = experiment: Antimicrobial activity against Trichosporon mycotoxinivorans by broth microdilution method; details: Apiotrichum domesticum
How it was run: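 Spanish human clinical isolates were tested as nonfermentative yeasts by broth microdilution. The method strictly followed the EUCAST recommendations, with a minor modification to improve growth, and the read-out was the MIC.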

[1] = test system: Cunninghamella bertholletiae; experiment: Antimicrobial activity against Cunninghamella bertholletiae by broth microdilution method
How it was run: (§1)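 Clinical mould isolates, tested by broth microdilution using the AFST-EUCAST reference method for filamentous fungi. For echinocandins, the endpoint was the minimum effective concentration: the lowest drug concentration giving aberrant hyphal growth, read with an inverted microscope.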

Trichoderma = experiment: Antimicrobial activity against Trichoderma spp. by broth microdilution method
How it was run: (§2)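 Filamentous fungus clinical isolates tested by the AFST-EUCAST reference broth microdilution method for moulds. For echinocandins, the endpoint was the minimum effective concentration: the lowest drug concentration giving aberrant hyphal growth, read with an inverted microscope.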

Aspergillus fumigatus = experiment: Antimicrobial activity against Aspergillus fumigatus by broth microdilution method; how it was run: as §1
Paecilomyces variotii = experiment: Antimicrobial activity against Paecilomyces variotii by broth microdilution method; how it was run: as §2
Candida metapsilosis = experiment: Antimicrobial activity against Candida metapsilosis by broth microdilution method; details: Lodderomyces metapsilosis
How it was run: (§3)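 Clinical isolates from human patients, tested by broth microdilution using the AFST-EUCAST reference procedure for fermentative yeasts. The MIC was read per that reference method.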

Fusarium equiseti = experiment: Antimicrobial activity against Fusarium equiseti by broth microdilution method; how it was run: as §1
[2] = test system: Meyerozyma guilliermondii; experiment: Antimicrobial activity against Candida guilliermondii by broth microdilution method; how it was run: as §3
Trichosporon inkin = experiment: Antimicrobial activity against Trichosporon inkin by broth microdilution method
How it was run: (§4)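 Nonfermentative yeast clinical isolates (Rhodotorula, Trichosporon) tested by broth microdilution. The EUCAST yeast recommendations were followed strictly, with one minor modification to improve growth. MIC was read as the endpoint.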

Ustilago = experiment: Antimicrobial activity against Ustilago spp by broth microdilution method
[3] = Antimicrobial activity against Hormographiella aspergillata by broth microdilution method; details: Coprinopsis cinerea; how it was run: as §2
Aspergillus nidulans = experiment: Antimicrobial activity against Aspergillus nidulans by broth microdilution method; how it was run: as §1
Aspergillus = experiment: Antimicrobial activity against Aspergillus spp. by broth microdilution method; how it was run: as §1
Candida orthopsilosis = experiment: Antimicrobial activity against Candida orthopsilosis by broth microdilution method; details: Lodderomyces orthopsilosis; how it was run: as §3
Debaryomyces hansenii = experiment: Antimicrobial activity against Candida famata by broth microdilution method; how it was run: as §3
Beauveria bassiana = experiment: Antimicrobial activity against Beauveria bassiana by broth microdilution method; how it was run: as §1
[4] = Antimicrobial activity against Rhizopus microsporus by broth microdilution method; how it was run: as §2
Aspergillus terreus = experiment: Antimicrobial activity against Aspergillus terreus by broth microdilution method; how it was run: as §1
Wickerhamomyces anomalus = experiment: Antimicrobial activity against Candida pelliculosa by broth microdilution method; details: Hansenula anomala; how it was run: as §3
Rhodotorula mucilaginosa = experiment: Antimicrobial activity against Rhodotorula mucilaginosa by broth microdilution method; how it was run: as §4
Yarrowia lipolytica = experiment: Antimicrobial activity against Yarrowia lipolytica by broth microdilution method
[5] = test system: Kazachstania pintolopesii; experiment: Antimicrobial activity against Candida pintolopesii by broth microdilution method; details: Arxiozyma pintolopesii; how it was run: as §3
Cladosporium = experiment: Antimicrobial activity against Cladosporium spp. by broth microdilution method; how it was run: as §1
Aspergillus flavus = experiment: Antimicrobial activity against Aspergillus flavus by broth microdilution method; how it was run: as §1
Acremonium sp. = experiment: Antimicrobial activity against Acremonium sp.by broth microdilution method; how it was run: as §1
Alternaria alternata = experiment: Antimicrobial activity against Alternaria alternata by broth microdilution method; how it was run: as §1
Trichosporon jirovecii = experiment: Antimicrobial activity against Trichosporon jirovecii by broth microdilution method; details: Cutaneotrichosporon jirovecii; how it was run: as §4
[6] = test system: Cladophialophora bantiana; experiment: Antimicrobial activity against Cladophialophora bantiana by broth microdilution method; how it was run: as §1
Mucor = experiment: Antimicrobial activity against Mucor spp.by broth microdilution method; how it was run: as §2
Hortaea werneckii = experiment: Antimicrobial activity against Hortaea werneckii by broth microdilution method
Candida tropicalis = experiment: Antimicrobial activity against Candida tropicalis by broth microdilution method; how it was run: as §3
Rhizopus arrhizus = experiment: Antimicrobial activity against Rhizopus oryzae by broth microdilution method; how it was run: as §2
Fusarium proliferatum = experiment: Antimicrobial activity against Fusarium proliferatum by broth microdilution method; how it was run: as §1
Exophiala dermatitidis = experiment: Antimicrobial activity against Exophiala dermatitidis by broth microdilution method
Aspergillus ustus = experiment: Antimicrobial activity against Aspergillus ustus by broth microdilution method; how it was run: as §1
Nakaseomyces glabratus = experiment: Antimicrobial activity against Candida glabrata by broth microdilution method; how it was run: as §3
Trichosporon dermatis = experiment: Antimicrobial activity against Trichosporon dermatis by broth microdilution method; details: Cutaneotrichosporon dermatis; how it was run: as §4
Coprinellus domesticus = experiment: Antimicrobial activity against Hormographiella verticillata by broth microdilution method; how it was run: as §2
Saksenaea vasiformis = experiment: Antimicrobial activity against Saksenaea vasiformis by broth microdilution method; how it was run: as §2
Candida parapsilosis = experiment: Antimicrobial activity against Candida parapsilosis by broth microdilution method; details: Lodderomyces parapsilosis; how it was run: as §3
Trichosporon = experiment: Antimicrobial activity against Trichosporon spp. by broth microdilution method; how it was run: as §4
Diutina rugosa = experiment: Antimicrobial activity against Candida rugosa by broth microdilution method; how it was run: as §3
Fusarium verticillioides = experiment: Antimicrobial activity against Fusarium verticillioides by broth microdilution method; how it was run: as §2
Penicillium = experiment: Antimicrobial activity against Penicillium spp. by broth microdilution method; how it was run: as §2
Rhodotorula glutinis = experiment: Antimicrobial activity against Rhodotorula glutinis by broth microdilution method; how it was run: as §4

`CC[C@H](C)C[C@H](C)CCCCCCCCC(=O)N[C@H]1C[C@@H](O)[C@@H](NCCN)NC(=O)[C@@H]2[C@@H](O)CCN2C(=O)[C@H]([C@H](O)CCN)NC(=O)[C@H]([C@H](O)[C@@H](O)c2ccc(O)cc2)NC(=O)[C@@H]2C[C@@H](O)CN2C(=O)[C@H]([C@@H](C)O)NC1=O` [CASPOFUNGIN] showed an MIC50 (Trichosporon domesticum) of over 16 µg/mL, an MIC90 (Trichosporon domesticum) of over 16 µg/mL and an MIC50 [1] of over 16 µg/mL. It also gave an MIC90 [1] of over 16 µg/mL, an MIC50 (Trichoderma) of over 16 µg/mL and an MIC90 (Trichoderma) of over 16 µg/mL. It also gave an MIC50 (Aspergillus fumigatus) of 0.25 µg/mL (≈ 0.229 µM), an MIC90 (Aspergillus fumigatus) of 0.5 µg/mL (≈ 0.457 µM) and an MIC50 (Paecilomyces variotii) of 0.5 µg/mL (≈ 0.457 µM). For the same compound, the MIC90 (Paecilomyces variotii) was 4 µg/mL (≈ 3.66 µM), the MIC50 (Candida metapsilosis) was 0.06 µg/mL (≈ 0.0549 µM) and the MIC90 (Candida metapsilosis) was 0.5 µg/mL (≈ 0.457 µM). For the same compound, the MIC50 (Fusarium equiseti) was over 16 µg/mL, the MIC90 (Fusarium equiseti) was over 16 µg/mL and the MIC50 [2] was 0.5 µg/mL (≈ 0.457 µM). The MIC90 [2] was 1 µg/mL (≈ 0.915 µM), the MIC50 (Trichosporon inkin) was over 16 µg/mL and the MIC90 (Trichosporon inkin) was over 16 µg/mL. It also gave an MIC50 (Ustilago) of over 16 µg/mL, an MIC90 (Ustilago) of over 16 µg/mL and an MIC50 [3] of over 16 µg/mL. The MIC90 [3] was over 16 µg/mL, the MIC50 (Aspergillus nidulans) was 0.5 µg/mL (≈ 0.457 µM) and the MIC90 (Aspergillus nidulans) was over 16 µg/mL. For the same compound, the MIC50 (Aspergillus) was 0.12 µg/mL (≈ 0.11 µM), the MIC90 (Aspergillus) was 0.5 µg/mL (≈ 0.457 µM) and the MIC50 (Candida orthopsilosis) was 0.06 µg/mL (≈ 0.0549 µM). For the same compound, the MIC90 (Candida orthopsilosis) was 0.5 µg/mL (≈ 0.457 µM), the MIC50 (Debaryomyces hansenii) was 0.06 µg/mL (≈ 0.0549 µM) and the MIC90 (Debaryomyces hansenii) was 0.5 µg/mL (≈ 0.457 µM). For the same compound, the MIC50 (Beauveria bassiana) was over 16 µg/mL, the MIC90 (Beauveria bassiana) was over 16 µg/mL and the MIC50 [4] was over 16 µg/mL. For the same compound, the MIC90 [4] was over 16 µg/mL, the MIC50 (Aspergillus terreus) was 1 µg/mL (≈ 0.915 µM) and the MIC90 (Aspergillus terreus) was 2 µg/mL (≈ 1.83 µM). The MIC50 (Wickerhamomyces anomalus) was 0.06 µg/mL (≈ 0.0549 µM), the MIC90 (Wickerhamomyces anomalus) was 0.5 µg/mL (≈ 0.457 µM) and the MIC50 (Rhodotorula mucilaginosa) was over 16 µg/mL. For the same compound, the MIC90 (Rhodotorula mucilaginosa) was over 16 µg/mL, the MIC50 (Yarrowia lipolytica) was 0.5 µg/mL (≈ 0.457 µM) and the MIC90 (Yarrowia lipolytica) was 1 µg/mL (≈ 0.915 µM). It also gave an MIC50 [5] of 0.06 µg/mL (≈ 0.0549 µM), an MIC90 [5] of 0.5 µg/mL (≈ 0.457 µM) and an MIC50 (Cladosporium) of 0.25 µg/mL (≈ 0.229 µM). It also gave an MIC90 (Cladosporium) of 1 µg/mL (≈ 0.915 µM), an MIC50 (Aspergillus flavus) of over 16 µg/mL and an MIC90 (Aspergillus flavus) of over 16 µg/mL. It also gave an MIC50 (Acremonium sp.) of 0.5 µg/mL (≈ 0.457 µM), an MIC90 (Acremonium sp.) of 1 µg/mL (≈ 0.915 µM) and an MIC50 (Alternaria alternata) of 4 µg/mL (≈ 3.66 µM). For the same compound, the MIC90 (Alternaria alternata) was over 16 µg/mL, the MIC50 (Trichosporon jirovecii) was over 16 µg/mL and the MIC90 (Trichosporon jirovecii) was over 16 µg/mL. It also gave an MIC50 [6] of 0.25 µg/mL (≈ 0.229 µM), an MIC90 [6] of 1 µg/mL (≈ 0.915 µM) and an MIC50 (Mucor) of over 16 µg/mL. For the same compound, the MIC90 (Mucor) was over 16 µg/mL, the MIC50 (Hortaea werneckii) was 0.25 µg/mL (≈ 0.229 µM) and the MIC90 (Hortaea werneckii) was 1 µg/mL (≈ 0.915 µM). The MIC50 (Candida tropicalis) was 0.12 µg/mL (≈ 0.11 µM), the MIC90 (Candida tropicalis) was 0.25 µg/mL (≈ 0.229 µM) and the MIC50 (Rhizopus arrhizus) was over 16 µg/mL. The MIC90 (Rhizopus arrhizus) was over 16 µg/mL, the MIC50 (Fusarium proliferatum) was over 16 µg/mL and the MIC90 (Fusarium proliferatum) was over 16 µg/mL. For the same compound, the MIC50 (Exophiala dermatitidis) was 0.25 µg/mL (≈ 0.229 µM), the MIC90 (Exophiala dermatitidis) was 1 µg/mL (≈ 0.915 µM) and the MIC50 (Aspergillus ustus) was 0.12 µg/mL (≈ 0.11 µM). The MIC90 (Aspergillus ustus) was 0.5 µg/mL (≈ 0.457 µM), the MIC50 (Nakaseomyces glabratus) was 0.12 µg/mL (≈ 0.11 µM) and the MIC90 (Nakaseomyces glabratus) was 0.25 µg/mL (≈ 0.229 µM). The MIC50 (Trichosporon dermatis) was over 16 µg/mL, the MIC90 (Trichosporon dermatis) was over 16 µg/mL and the MIC50 (Coprinellus domesticus) was over 16 µg/mL. It also gave an MIC90 (Coprinellus domesticus) of over 16 µg/mL, an MIC50 (Saksenaea vasiformis) of over 16 µg/mL and an MIC90 (Saksenaea vasiformis) of over 16 µg/mL. For the same compound, the MIC50 (Candida parapsilosis) was 1 µg/mL (≈ 0.915 µM), the MIC90 (Candida parapsilosis) was 1 µg/mL (≈ 0.915 µM) and the MIC50 (Trichosporon) was over 16 µg/mL. The MIC90 (Trichosporon) was over 16 µg/mL, the MIC50 (Diutina rugosa) was 0.06 µg/mL (≈ 0.0549 µM) and the MIC90 (Diutina rugosa) was 0.5 µg/mL (≈ 0.457 µM). It also gave an MIC50 (Fusarium verticillioides) of over 16 µg/mL, an MIC90 (Fusarium verticillioides) of over 16 µg/mL and an MIC50 (Penicillium) of 0.25 µg/mL (≈ 0.229 µM). The MIC90 (Penicillium) was 8 µg/mL (≈ 7.32 µM), the MIC50 (Rhodotorula glutinis) was over 16 µg/mL and the MIC90 (Rhodotorula glutinis) was over 16 µg/mL.
